We go through 22 compounds from ChEMBL document CHEMBL4393742, “Structure-activity analysis of peptidic Chlamydia HtrA inhibitors” (Bioorg Med Chem, 2019).

Active and inactive are the calls of the source. No cut-off for these calls is given here. Square brackets hold non-standard residues; d marks the D form. Peptide text beside a SMILES is read from it. * marks the point of attachment. ξ: configuration not given here. Boc = CC(C)(C)OC(=O)*; ξV = CC(C)C(N)C(=O)O Some results are limits rather than exact numbers.

Assay [1] is described as follows: Inhibition of chlamydia trachomatis HtrA using MCA-ENLHLPLPIIF-DNP as substrate by FRET or pNA assay. In short, it runs like this:
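Recombinant CtHtrA at 0.5 mg/mL stock, preincubated with inhibitor in DMSO in 50 mM Tris/20 mM MgCl2, pH 7.0, for 20 min at 37 °C. Reaction started with quenched fluorescent peptide (methoxycoumarin fluorophore, DNP quencher; 1 mg/mL stock in 50% isopropanol). Fluorescence read immediately at ex 340/em 405 nm over 50 cycles.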

Assay [2] is described as follows: Inhibition of bovine pancreas chymotrypsin using AAPF-pNA as substrate preincubated for 15 mins followed by substrate addition and measured every 15 secs for 5 mins. The arrangement: species or system Bos taurus. The method, boiled down:
(§1)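 Enzyme and inhibitor (in DMSO) were preincubated at 37 °C for 15 min in 0.10 M Tris-HCl, pH 8.1, with 0.02 M CaCl₂. The pNA substrate was added to start the reaction. A405 was monitored every 15 s over 5 min at 37 °C. Runs were in triplicate, and inhibition was expressed as percent enzyme activity remaining.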

The target in another assay is T1, Neutrophil elastase (Homo sapiens, UniProt P08246).
T1 sequence (P08246 whole entry): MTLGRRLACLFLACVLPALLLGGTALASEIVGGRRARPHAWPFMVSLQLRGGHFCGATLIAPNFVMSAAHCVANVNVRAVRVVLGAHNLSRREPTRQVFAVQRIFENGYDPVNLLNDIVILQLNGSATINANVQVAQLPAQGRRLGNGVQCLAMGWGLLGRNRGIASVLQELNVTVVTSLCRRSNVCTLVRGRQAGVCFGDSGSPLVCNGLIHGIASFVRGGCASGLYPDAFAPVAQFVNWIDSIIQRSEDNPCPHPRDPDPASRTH
The assay can be described thus: Inhibition of human neutrophil elastase using AAPV-pNA as substrate preincubated for 15 mins followed by substrate addition and measured every 15 secs for 5 mins. The method, boiled down: as §1

The test system of a further assay is Chlamydia trachomatis. The assay can be described thus: Antibacterial activity against Chlamydia trachomatis D/UW-3/Cx strain infected in mouse McCoy cells assessed as inclusion forming units at 100 uM treated 16 hrs post infection measured at 44 hrs post-infection by Evan's blue staining based-confocal microscopic analysis (reference value: 62 +/- 8.5 10^5U/mL). Type of assay: functional.

A short description of assay [3]: Inhibition of recombinant chlamydia trachomatis serovar L2 434/Bu/ATCC VR-902B HtrA expressed in Escherichia coli BL21(DE3) using MeOCoum-ENLHLPLPIIF-NH-DNP as fluorescent mimotope preincubated for 20 mins followed by mimotope addition in presence of fluorophore 7-methoxycoumarin-4-acetic acid by plate reader based fluorescence assay. The arrangement: species or system Chlamydia trachomatis 434/Bu.

The next assay deals with Trypsin (Homo sapiens, UniProt P07477+P07478+P35030). The assay can be described thus: Inhibition of human trypsin using Nalpha-benzoyl-DL-R-pNA as substrate preincubated for 15 mins followed by substrate addition and measured every 15 secs for 5 mins. The format is protein assay. In short, it runs like this: as §1
Assay [4] relates to Chlamydia trachomatis 434/Bu. The assay can be described thus: Potency index, ratio of JO146 IC50 to compound IC50 for inhibition of recombinant chlamydia trachomatis serovar L2 434/Bu/ATCC VR-902B HtrA expressed in Escherichia coli BL21(DE3) using MeOCoum-ENLHLPLPIIF-NH-DNP as fluorescent mimotope preincubated for 20 mins followed by mimotope addition in presence of fluorophore 7-methoxycoumarin-4-acetic acid by plate reader based fluorescence assay.

A further assay concerns Chlamydia pecorum. Put plainly: Antibacterial activity against Chlamydia pecorum IPA ATCC VR629 infected in mouse McCoy cells assessed as inclusion forming units at 100 uM treated 16 hrs post infection measured at 44 hrs post-infection by Evan's blue staining based-confocal microscopic analysis (reference value: 342.55646 +/- 6.53872 10^5U/mL). Type of assay: functional.

With `CC(C)C(NC(=O)[C@@H]1CCCN1C(=O)[C@@H](NC(=O)OC(C)(C)C)C(C)C)P(=O)(Oc1ccccc1)Oc1ccccc1` (stereo partly drawn), the IC50 (in general, the concentration at which inhibition is half-maximal) was 12.5 µM in assay [1]; greater than 500 µM in assay [2]; 0.83 µM on Neutrophil elastase; 13 to 351 µM in assay [3]; greater than 500 µM against Trypsin. In the assay with Chlamydia trachomatis, the Activity is recorded as 0.00434 ×10⁵ U/mL.
`CC(C)C(NC(=O)[C@@H]1CCCN1C(=O)[C@H](C)NC(=O)OC(C)(C)C)P(=O)(Oc1ccccc1)Oc1ccccc1` (stereo partly drawn) registered a half-inhibitory concentration (IC50) in assay [1] of 47.2 µM.
`CC(C)C(NC(=O)[C@@H]1CCCN1C(=O)[C@@H](NC(=O)OC(C)(C)C)C(C)C)C(=O)C(N)=O` (stereo partly drawn): in the assay with Chlamydia trachomatis, the Activity stood at 29.07 ×10⁵ U/mL. Further, the IC50 in assay [3] was greater than 500 µM. Further, in assay [4], the “Ratio IC50” value is “inactive”.
The like results for `CCN(C)C(=O)C(NC(=O)[C@@H]1CCCN1C(=O)[C@@H](NC(=O)OC(C)(C)C)C(C)C)C(C)C` (stereo partly drawn) were, in that order, 34.5497 ×10⁵ U/mL, greater than 500 µM and “inactive”.
Regarding `CC(C)C(NC(=O)[C@@H]1CCCN1C(=O)[C@@H](NC(=O)OC(C)(C)C)C(C)C)C(=O)N(C)C1CC1` (stereo partly drawn), the Activity with Chlamydia trachomatis was determined as 8.3844 ×10⁵ U/mL. Besides, the IC50 in assay [3] was greater than 500 µM. The “Ratio IC50” value in assay [4] is “inactive”.
For `C=CCN(C)C(=O)C(NC(=O)[C@@H]1CCCN1C(=O)[C@@H](NC(=O)OC(C)(C)C)C(C)C)C(C)C` (stereo partly drawn), the Activity in the assay with Chlamydia trachomatis turned out to be 36.2553 ×10⁵ U/mL. In addition, in assay [3], the IC50 was greater than 500 µM. Besides, the “Ratio IC50” value in assay [4] is “inactive”.
Take `CCCC(NC(=O)[C@@H]1CCCN1C(=O)[C@@H](NC(=O)OC(C)(C)C)C(C)C)C(=O)c1nccs1` (stereo partly drawn): the IC50 in assay [2] was greater than 500 µM; at Neutrophil elastase, greater than 150 µM; in assay [3], greater than 500 µM; at Trypsin, greater than 500 µM. In addition, the “Ratio IC50” value in assay [4] was “inactive”.
In the case of `CC(C)C(NC(=O)[C@@H]1CCCN1C(=O)[C@@H](NC(=O)OC(C)(C)C)C(C)C)C(=O)N(C)C` (stereo partly drawn) (Boc-Val-Pro-[ξV]-NMe2), the Activity with Chlamydia trachomatis came out at 30.9343 ×10⁵ U/mL. In addition, the IC50 in assay [3] was greater than 500 µM. Besides, the “Ratio IC50” value in assay [4] is “inactive”.
Regarding `CCCC(NC(=O)[C@@H]1CCCN1C(=O)[C@@H](NC(=O)OC(C)(C)C)C(C)C)P(=O)(Oc1ccccc1)Oc1ccccc1` (mixture of isomers), the IC50 in assay [2] was greater than 500 µM; on Neutrophil elastase, 0.68 µM; in assay [3] it was greater than 500 µM; against Trypsin, greater than 500 µM. Besides, the figures for the Activity in the assay on Chlamydia trachomatis and with Chlamydia pecorum were 1.49 ×10⁵ U/mL and 0.4583 ×10⁵ U/mL, respectively. In assay [4], the “Ratio IC50” value was “inactive”.
In the case of `CCC(=O)C(=O)C(NC(=O)[C@@H]1CCCN1C(=O)[C@@H](NC(=O)OC(C)(C)C)C(C)C)C(C)C` (mixture of isomers), the IC50 was greater than 500 µM in assay [2], 4.71 µM against Neutrophil elastase, greater than 500 µM in assay [3] and greater than 500 µM against Trypsin. The Activity with Chlamydia trachomatis turned out to be 57 ×10⁵ U/mL; with Chlamydia pecorum, 351 ×10⁵ U/mL. Also, in assay [4], the “Ratio IC50” value was “inactive”.
For the compound `CC(C)C(CO)NC(=O)[C@@H]1CCCN1C(=O)[C@@H](NC(=O)OC(C)(C)C)C(C)C` (mixture of isomers), in the assay on Chlamydia trachomatis, the Activity is on record as 34.6007 ×10⁵ U/mL. Besides, the IC50 in assay [3] was greater than 500 µM. In addition, in assay [4], the “Ratio IC50” value was “inactive”.
As for `CC(C)C(NC(=O)[C@@H]1CCCN1C(=O)[C@@H](NC(=O)OC(C)(C)C)C(C)C)C(=O)c1nccs1` (mixture of isomers), the values for the Activity with Chlamydia trachomatis and in the assay with Chlamydia pecorum were 33.1 ×10⁵ U/mL and 1.983 ×10⁵ U/mL, respectively. Moreover, the IC50 in assay [3] is greater than 500 µM. In assay [4], the “Ratio IC50” value was “inactive”.
Take `CCC(C)C(NC(=O)[C@@H]1CCCN1C(=O)[C@@H](NC(=O)OC(C)(C)C)C(C)(C)C)P(=O)(Oc1ccccc1)Oc1ccccc1` (mixture of isomers): the IC50 in assay [2] is 0.53 µM; against Neutrophil elastase, 2.35 µM; in assay [3], greater than 500 µM; against Trypsin, greater than 500 µM. Besides, the Activity in the assay with Chlamydia trachomatis was found to be 0.1099 ×10⁵ U/mL; in the assay with Chlamydia pecorum, 0.2042 ×10⁵ U/mL. Moreover, in assay [4], the “Ratio IC50” value was “inactive”.
For the compound `CCC(C)C(NC(=O)[C@@H]1CCCN1C(=O)[C@@H](NC(=O)OC(C)(C)C)C(C)(C)C)C(=O)c1nc2ccccc2s1` (mixture of isomers), the IC50 in assay [2] is greater than 500 µM; at Neutrophil elastase it was 4.83 µM; in assay [3], greater than 500 µM; at Trypsin it was greater than 500 µM. Also, the Activity is given as 2.829 ×10⁵ U/mL in the assay with Chlamydia trachomatis and 0.2193 ×10⁵ U/mL in the assay with Chlamydia pecorum. Moreover, the “Ratio IC50” value in assay [4] is “inactive”.
Turning to `CC(C)[C@H](NC(=O)OC(C)(C)C)C(=O)N1CCC[C@H]1C(=O)NC(C(C)(C)C)P(=O)(Oc1ccccc1)Oc1ccccc1` (mixture of isomers), the IC50 (in assay [2]; on Neutrophil elastase; in assay [3]; against Trypsin) was greater than 500 µM throughout. The Activity with Chlamydia trachomatis worked out at 0.217 ×10⁵ U/mL; in the assay on Chlamydia pecorum, 5.344 ×10⁵ U/mL. Further, the “Ratio IC50” value in assay [4] was “inactive”.
As to `CC(C)C(NC(=O)[C@@H]1CCCN1C(=O)[C@@H](NC(=O)OC(C)(C)C)C(C)C)C(=O)C(=O)C1CC1` (mixture of isomers), the IC50 (in assay [2]; in assay [3]; on Trypsin) was greater than 500 µM each time. The Activity with Chlamydia trachomatis is reported as 55.0347 ×10⁵ U/mL. Besides, the “Ratio IC50” value in assay [4] is “inactive”.
`CCC(C)C(NC(=O)[C@@H]1CCCN1C(=O)[C@@H](NC(=O)OC(C)(C)C)[C@@H](C)CC)P(=O)(Oc1ccccc1)Oc1ccccc1` (mixture of isomers): the IC50 is 1.28 µM in assay [2], 0.84 µM on Neutrophil elastase, 86 µM in assay [3] and greater than 500 µM against Trypsin. In addition, the Activity with Chlamydia trachomatis is reported as 0.1134 ×10⁵ U/mL; with Chlamydia pecorum, 0.3958 ×10⁵ U/mL.
As to `CC[C@H](C)[C@H](NC(=O)OC(C)(C)C)C(=O)N1CCC[C@H]1C(=O)NC(C(C)C)P(=O)(Oc1ccccc1)Oc1ccccc1` (mixture of isomers), the IC50 in assay [2] is greater than 500 µM; against Neutrophil elastase, 0.4 µM; in assay [3], 25 µM; against Trypsin it was greater than 500 µM. Besides, the Activity was 0.5089 ×10⁵ U/mL with Chlamydia trachomatis and 10.8851 ×10⁵ U/mL with Chlamydia pecorum. In addition, the Ratio IC50 in assay [4] amounted to 14.3.
Take `CCC(C)C(NC(=O)[C@@H]1CCCN1C(=O)[C@@H](NC(=O)OC(C)(C)C)C(C)C)P(=O)(Oc1ccccc1)Oc1ccccc1` (mixture of isomers): the IC50 is 38.5 µM in assay [2], 0.36 µM against Neutrophil elastase, 18.4 µM in assay [3] and greater than 500 µM against Trypsin. Moreover, the Activity with Chlamydia trachomatis is 0.09231 ×10⁵ U/mL; with Chlamydia pecorum it was 43.9246 ×10⁵ U/mL. Further, the Ratio IC50 in assay [4] turned out to be 20.
In the case of `CC(=O)C(=O)C(NC(=O)[C@@H]1CCCN1C(=O)[C@@H](NC(=O)OC(C)(C)C)C(C)C)C(C)C` (mixture of isomers), the IC50 in assay [2] is greater than 500 µM; against Neutrophil elastase, 1.35 µM; in assay [3] it was greater than 500 µM; against Trypsin, greater than 500 µM. Further, the Activity in the assay on Chlamydia trachomatis was found to be 86 ×10⁵ U/mL. The “Ratio IC50” value in assay [4] is “inactive”.
Consider `CCC[C@H](NC(=O)OC(C)(C)C)C(=O)N1CCC[C@H]1C(=O)NC(C(C)C)P(=O)(Oc1ccccc1)Oc1ccccc1` (mixture of isomers), for which the IC50 was greater than 500 µM in assay [2], 0.45 µM against Neutrophil elastase, 56 µM in assay [3] and greater than 500 µM against Trypsin. Moreover, the figures for the Activity in the assay on Chlamydia trachomatis and in the assay with Chlamydia pecorum were 17.0963 ×10⁵ U/mL and 219.8 ×10⁵ U/mL, respectively.
For `CC(C)C(NC(=O)[C@@H]1CCCN1C(=O)[C@@H](NC(=O)OC(C)(C)C)C(C)(C)C)P(=O)(Oc1ccccc1)Oc1ccccc1` (mixture of isomers), the IC50 was greater than 500 µM in assay [2], 0.68 µM against Neutrophil elastase, 9.3 µM in assay [3] and greater than 500 µM against Trypsin. Further, the Activity was determined as 0.01548 ×10⁵ U/mL in the assay on Chlamydia trachomatis and 0.03388 ×10⁵ U/mL in the assay with Chlamydia pecorum. In addition, the Ratio IC50 in assay [4] was 33.3.
